Paper PMC3018684 (Free radical research, 2010)

Experiments:
[1] = test system: MPO in CF sputum; format: biochemical, human; conditions: extrapolated from IC50 in about 2000-fold diluted sputum (Fig 4)
[2] = test system: MPO compound I and II; conditions: cited from earlier work; for rate constant k of reaction with compound I and II of MPO: both compound I and II
[3] = cited from earlier work
[4] = CF patients, 300/450 mg three times daily for 14 days; cited from earlier work
[5] = biological target: purified human MPO (Homo sapiens, UniProt P05164); assay: Inhibition kinetics of MPO-dependent TMB oxidation by thiol antioxidants; format: biochemical; conditions: for mode of inhibition of MPO-catalyzed oxidation of TMB: double reciprocal plots 1/V vs 1/[TMB]
Method in brief: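 Purified human MPO (1.5 nM) incubated with test thiol at 0.1–1 μM. Activity measured as initial rate of TMB oxidation, with TMB varied from 20 to 180 μM. Data plotted as double reciprocal 1/V vs 1/[TMB] (Lineweaver-Burk) for each inhibitor level. Slopes of these lines replotted against inhibitor concentration to derive Ki.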

[6] = Ex vivo scavenging of N-chloramines in CF sputum sol-phase; parameters: species or system human; conditions: 2 μM antioxidant, 25 μl CF sputum sol-phase, 30 min
[7] = test system: NF-κB; conditions: GSH 1 mM with CF sputum sol-phase 10 μl/ml, HBE1 cells
[8] = pH 7.4; cited from earlier work
[9] = test system: ground state ferric MPO; conditions: cited from earlier work
[10] = inhalation in CF patients, secondary to acidic nature; no reference given; cited from earlier work
[11] = no reference given; cited from earlier work
[12] = oral 0.6–1.0 g three times daily for 4 weeks; cited from earlier work

Sequence of purified human MPO (P05164 279-745 limits assumed): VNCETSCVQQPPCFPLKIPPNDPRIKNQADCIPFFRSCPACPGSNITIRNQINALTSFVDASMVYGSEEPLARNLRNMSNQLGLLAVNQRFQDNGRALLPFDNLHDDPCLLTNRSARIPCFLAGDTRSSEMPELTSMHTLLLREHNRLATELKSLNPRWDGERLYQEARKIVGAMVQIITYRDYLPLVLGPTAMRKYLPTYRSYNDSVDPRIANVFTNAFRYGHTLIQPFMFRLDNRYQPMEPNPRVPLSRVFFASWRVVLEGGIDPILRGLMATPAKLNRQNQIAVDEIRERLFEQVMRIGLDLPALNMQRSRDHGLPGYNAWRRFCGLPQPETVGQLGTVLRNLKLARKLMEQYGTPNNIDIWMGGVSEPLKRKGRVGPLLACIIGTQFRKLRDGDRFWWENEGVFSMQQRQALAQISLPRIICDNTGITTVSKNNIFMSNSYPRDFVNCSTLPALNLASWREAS
Sequence of purified human MPO (P05164 165-273 limits assumed): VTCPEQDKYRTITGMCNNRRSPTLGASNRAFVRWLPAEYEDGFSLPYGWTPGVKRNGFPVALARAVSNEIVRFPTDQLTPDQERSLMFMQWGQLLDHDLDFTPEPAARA

N[C@@H](CCC(=O)N[C@@H](CS)C(=O)NCC(=O)O)C(=O)O [GSH, glutathione]
respiratory tract lining fluid concentration required to inhibit MPO in the CF airway [1]: 1 to 50 mM | rate constant k of reaction with compound I and II of MPO [2]: 10^1–10^2 M^−1s^−1 | rate constant k of reaction with taurine chloramine [3]: 115 ± 14 M⁻¹ s⁻¹ | lung function after aerosolized GSH [4]: improved lung function | Ki [5]: 80 nM | mode of inhibition of MPO-catalyzed oxidation of TMB [5]: competitive | lowering of N-chloramine levels [6]: 62 ± 11% | p65 nuclear translocation induced by CF sputum (sol-phase) [7]: inhibit p65 nuclear translocation | second-order rate constant for reaction with H2O2 [8]: 0.87 M⁻¹ s⁻¹

OO [H2O2]
rate constant k of reaction with ground state ferric MPO [9]: 2.6e+07 M⁻¹ s⁻¹

CC(=O)N[C@@H](CS)C(=O)O [NAC, N-acetylcysteine]
respiratory tract lining fluid concentration required to inhibit MPO in the CF airway [1]: 1 to 50 mM | rate constant k of reaction with compound I and II of MPO [2]: 10^1–10^2 M^−1s^−1 | rate constant k of reaction with taurine chloramine [3]: 46 ± 7 M⁻¹ s⁻¹ | reactivity with taurine chloramine relative to GSH (times less reactive) [3]: approx. 2.5 | side effects on inhalation [10]: can induce bronchospasm | mode of inhibition of MPO-catalyzed oxidation of TMB [5]: non-competitive | pKa [11]: 2.2 | lowering of N-chloramine levels [6]: 80 ± 11% | second-order rate constant for reaction with H2O2 [8]: 0.16 M⁻¹ s⁻¹ | lung function, as assessed by FEV1 [12]: no improvement in lung function | neutrophil GSH content [12]: increased neutrophil GSH content | neutrophil influx in CF airways [12]: decreased neutrophil influx in CF airways | sputum IL-8 levels [12]: decreased sputum IL-8 levels | sputum elastase activity [12]: decreased sputum elastase activity

Cc1cc(-c2cc(C)c(N)c(C)c2)cc(C)c1N [TMB, 3, 3′, 5, 5′-tetramethylbenzidine]
rate constant of reaction with MPO compound I [2]: 3.6e+06 M⁻¹ s⁻¹ | rate constant of reaction with MPO compound II [2]: 940000 M⁻¹ s⁻¹
